Test [1] addresses T1, Inosine-5'-monophosphate dehydrogenase (Cryptosporidium parvum, UniProt Q8T6T2).
T1 sequence (Q8T6T2 whole entry): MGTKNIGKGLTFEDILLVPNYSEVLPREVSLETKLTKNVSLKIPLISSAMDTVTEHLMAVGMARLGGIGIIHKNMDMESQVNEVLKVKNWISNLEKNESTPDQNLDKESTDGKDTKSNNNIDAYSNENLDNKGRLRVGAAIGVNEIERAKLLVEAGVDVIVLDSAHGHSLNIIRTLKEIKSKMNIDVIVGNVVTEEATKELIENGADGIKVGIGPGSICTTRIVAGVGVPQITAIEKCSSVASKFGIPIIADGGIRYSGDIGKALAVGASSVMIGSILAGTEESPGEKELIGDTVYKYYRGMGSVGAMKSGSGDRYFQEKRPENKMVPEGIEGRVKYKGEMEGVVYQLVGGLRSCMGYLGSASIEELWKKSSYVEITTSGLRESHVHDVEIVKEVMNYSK
The experiment in a line: Inhibition of recombinant Cryptosporidium parvum IMPDH expressed in Escherichia coli assessed as NADH production preincubated for 5 mins by fluorescence assay in presence of bovine serum albumin. Put shortly: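 NADH production was followed at varying inhibitor concentrations, with 0.05% fatty-acid-free bovine serum albumin added to gauge non-specific binding. Values are the mean of three independent determinations unless otherwise flagged.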

The target of test [2] is Inosine-5'-monophosphate dehydrogenase 2 (Homo sapiens, UniProt P12268). The experiment in a line: Inhibition of human IMPDH2.
Test [3] concerns the target T1, Inosine-5'-monophosphate dehydrogenase. The experiment in a line: Inhibition of recombinant Cryptosporidium parvum IMPDH expressed in Escherichia coli assessed as NADH production preincubated for 5 mins by fluorescence assay. The method in brief: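 Enzyme activity was tracked as NADH production across varying inhibitor concentrations. Values are the mean of three independent determinations unless otherwise flagged.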

Test [4] deals with Toxoplasma gondii. In words: Selectivity ratio of EC50 for wild type Toxoplasma gondii expressing endogenous IMPDH to EC50 for hypoxanthine-guanine-xanthine phosphoribosyltransferase gene knock out Toxoplasma gondii expressing Cryptosporidium parvum IMPDH. The class given is functional.
For test [5], the system named is Toxoplasma gondii. In words: Antiparasitic activity against hypoxanthine-guanine-xanthine phosphoribosyltransferase gene knock out Toxoplasma gondii expressing Cryptosporidium parvum IMPDH infected in human foreskin fibroblasts assessed as parasite proliferation by fluorescence assay. The class given is functional, organism-based. The method in brief: (§1)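 T. gondii strains carrying a yellow fluorescent protein reporter, grown in hTERT-immortalized human foreskin fibroblasts. Parasite proliferation is followed by fluorescence. Because the parasites grow in the host fibroblasts, the read-out also reflects host cell toxicity.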

The subject of test [6] is Cryptosporidium parvum. In words: Antiparasitic activity against Cryptosporidium parvum infection model. Type of test: functional, organism-based.
Test [7] concerns Cryptosporidium parvum. In words: Ratio of paromomycin EC50 to compound EC50 for Cryptosporidium parvum infection model. The class given is functional.
The subject of test [8] is Toxoplasma gondii. The experiment in a line: Antiparasitic activity against wild type Toxoplasma gondii expressing endogenous IMPDH infected in human foreskin fibroblasts assessed as inhibition of parasite proliferation by fluorescence assay. The class given is functional, organism-based. The method in brief: as §1
Test [9] has as its target Inosine-5'-monophosphate dehydrogenase 1 (Homo sapiens, UniProt P20839). The experiment in a line: Inhibition of human IMPDH1.
The subject of test [10] is Cryptosporidium parvum. In words: Antiparasitic activity against Cryptosporidium parvum infection model at 0.8 uM. The class given is functional. The note with it: read-out: GI.

In general, IC50 refers to the concentration that inhibits the measured activity by half. By EC50 is commonly meant the concentration that produces a half-maximal response.

Sequence of Inosine-5'-monophosphate dehydrogenase 1 (P20839 whole entry): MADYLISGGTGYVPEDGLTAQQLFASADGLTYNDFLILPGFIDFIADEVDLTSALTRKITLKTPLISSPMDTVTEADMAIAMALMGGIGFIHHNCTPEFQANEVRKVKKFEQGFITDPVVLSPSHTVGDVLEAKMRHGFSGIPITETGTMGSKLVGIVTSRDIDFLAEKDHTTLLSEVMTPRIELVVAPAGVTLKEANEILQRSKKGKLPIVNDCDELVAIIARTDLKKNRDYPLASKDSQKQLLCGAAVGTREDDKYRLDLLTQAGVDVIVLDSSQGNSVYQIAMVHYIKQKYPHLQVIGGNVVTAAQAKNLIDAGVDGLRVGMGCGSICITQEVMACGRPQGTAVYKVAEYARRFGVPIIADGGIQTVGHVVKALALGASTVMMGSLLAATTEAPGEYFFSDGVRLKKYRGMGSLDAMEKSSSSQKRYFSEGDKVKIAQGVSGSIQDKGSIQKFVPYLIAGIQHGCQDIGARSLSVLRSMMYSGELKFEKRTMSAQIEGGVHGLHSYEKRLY

For the compound `Cn1cc(-c2nc3ccccc3n2CC(=O)Nc2ccc(Cl)cc2)cn1`, the IC50 in test [1] is 42 nM; in test [2], more than 5 µM; in test [3], 35 nM.

Take `O=C(Cn1c(-c2nccs2)nc2ccccc21)Nc1ccc(Cl)cc1`: the IC50 in [1] was 50 nM; in test [2] it was more than 5 µM; in [3] it was 30 nM.

Consider `CC(C(=O)Nc1ccc(Cl)cc1)n1c(-c2cscn2)nc2ccccc21` (stereo unspecified), for which the half-inhibitory concentration (IC50) is 80 nM in test [1], more than 5 µM in [2] and 60 nM in [3].

`O=C(Cn1c(-c2cscn2)nc2ccccc21)Nc1ccc2ccccc2c1`: the “Ratio EC50” value in [4] amounted to 9; in [7], 2. The EC50 in test [5] stood at 600 nM; in test [6], 900 nM; in test [8] it was 5 µM. In addition, the IC50 in [1] was 20 nM; in test [2], more than 5 µM; in test [3], 7 nM.

Regarding `O=C(Cn1c(-c2nccs2)nc2ccccc21)Nc1ccc(Br)cc1`, the EC50 was 300 nM in test [5], 700 nM in [6] and more than 23 µM in test [8]. Also, the values for the IC50 in test [1], in test [2] and in test [3] were 27 nM, more than 5 µM and 28 nM, respectively.

Consider `Cc1nc2ccccc2n1CC(=O)Nc1ccc(Cl)cc1`, for which the values for the IC50 in test [2] and in test [3] were more than 5 µM and 5000 nM, respectively.

For `O=C(Cn1c(-c2ccc(F)cc2)nc2ccccc21)Nc1ccc(Cl)cc1`, the values for the IC50 in test [1], in [2] and in test [3] were 1300 nM, more than 5 µM and 870 nM, respectively.

As to `O=C(Cn1c(-c2ccccc2)nc2ccccc21)Nc1ccc(Cl)cc1`, the results for the IC50 in test [1], in [2] and in test [3] were 280 nM, more than 5 µM and 210 nM, respectively.

For `CC(C)c1ccc(NC(=O)Cn2c(-c3cscn3)nc3ccccc32)cc1`, the IC50 in test [2] is more than 5 µM; in test [3] it was 5000 nM.

With `O=C(Cn1c(-c2cscn2)nc2ccccc21)Nc1ccc(C(F)(F)F)cc1`, the IC50 was 330 nM in test [1], more than 5 µM in [2] and 220 nM in test [3].

In the case of `N#Cc1ccc(NC(=O)Cn2c(-c3cscn3)nc3ccccc32)cc1`, the values for the IC50 in test [2] and in [3] were more than 5 µM and 370 nM, respectively.

Regarding `O=C(Cn1c(-c2cscn2)nc2ccccc21)Nc1ccc(F)cc1`, the values for the IC50 in [2] and in [3] were more than 5 µM and 900 nM, respectively.

Turning to `O=C(Cn1c(-c2ccccn2)nc2ccccc21)Nc1ccc(Cl)cc1`, the IC50 was 90 nM in test [1], more than 5 µM in test [2] and 43 nM in test [3].

For the compound `O=C(Cn1c(-c2nccs2)nc2ccccc21)Nc1ccc(Cl)c(Cl)c1`, the “Ratio EC50” value is listed as 5 in test [4] and 2 in test [7]. Besides, the EC50 in test [5] is 700 nM; in test [6], 1700 nM; in test [8], 3 µM. For the same compound, the values for the IC50 in test [1], in [2] and in [3] were 50 nM, more than 5 µM and 18 nM, respectively.

As to `N#Cc1cc(NC(=O)Cn2c(-c3cscn3)nc3ccccc32)ccc1Cl`, the IC50 in [1] is 60 nM; in test [2], more than 5 µM; in test [3], 30 nM.

`CC(C)C(C(=O)Nc1ccc(Cl)cc1)n1c(-c2cscn2)nc2ccccc21` (stereo unspecified): the IC50 in test [2] is more than 5 µM; in test [3] it was 5000 nM.

As to `O=C(Cn1c(-c2cscn2)nc2ccccc21)Nc1ccc(Cl)cc1`, the IC50 in test [1] was 200 nM; in test [2], more than 5 µM; in test [3] it was 120 nM.

Turning to `N#Cc1cc(NC(=O)Cn2c(-c3ccccn3)nc3ccccc32)ccc1Cl`, the IC50 in [1] is 40 nM; in test [2], more than 5 µM; in [3] it was 22 nM.

As to `O=C(Cn1c(-c2cncs2)nc2ccccc21)Nc1ccc(Cl)cc1`, the IC50 in [1] was 60 nM; in [2], more than 5 µM; in test [3], 35 nM.

For `O=C(Cn1c(-c2cscn2)nc2ccccc21)Nc1ccc(Cl)c2ccccc12`, the IC50 was more than 5 µM in [2] and 5000 nM in test [3].

`CS(=O)(=O)c1ccc(NC(=O)Cn2c(-c3cscn3)nc3ccccc32)cc1`: the IC50 in test [2] is more than 5 µM; in test [3], 5000 nM.

`COc1ccc(NC(=O)Cn2c(-c3cscn3)nc3ccccc32)cc1`: the IC50 in test [2] and in [9] was more than 50 µM in each case.

For `O=C(Cn1c(-c2ncco2)nc2ccccc21)Nc1ccc(Cl)cc1`, the IC50 in [1] is 230 nM; in test [2], more than 5 µM; in test [3], 170 nM.

Take `O=C(Cn1c(-c2ccccn2)nc2ccccc21)Nc1ccc(Cl)c(Cl)c1`: the IC50 in [1] is 40 nM; in [2], more than 5 µM; in [3], 22 nM.

Turning to `O=C(Cn1c(-c2cscn2)nc2ccccc21)Nc1cccc(Cl)c1`, the IC50 in [1] is 1430 nM; in test [2] it was more than 5 µM; in test [3], 490 nM.

Turning to `O=C(Cn1c(-c2ccc(Cl)cc2)nc2ccccc21)Nc1ccc(Cl)cc1`, the values for the IC50 in test [2] and in test [3] were more than 5 µM and 450 nM, respectively.

Consider `O=C(Cn1c(-c2cscn2)nc2ccccc21)Nc1ccc(Br)cc1`, for which the IC50 was more than 5 µM in [2] and 60 nM in [3].

`O=C(Cn1c(-c2cccs2)nc2ccccc21)Nc1ccc(Cl)cc1`: the IC50 in [1] was 60 nM; in [2], more than 5 µM; in test [3], 20 nM.

On to `O=C(Cn1c(-c2cscn2)nc2ccccc21)Nc1ccc(OC(F)(F)F)cc1`, for which the IC50 in test [2] was more than 5 µM; in test [3] it was 140 nM.

`CC(C(=O)Nc1ccc(Cl)cc1)n1c(-c2nccs2)nc2ccccc21` (stereo unspecified): the results for the IC50 in test [1], in test [2] and in test [3] were 30 nM, more than 5 µM and 23 nM, respectively.

With `O=C(Cn1c(-c2cscn2)nc2ccccc21)Nc1ccccc1Cl`, the values for the IC50 in [2] and in [3] were more than 5 µM and 5000 nM, respectively.

Regarding `O=C(Cn1c(-c2nccs2)nc2ccccc21)Nc1ccc2ccccc2c1`, the “Ratio EC50” value in test [4] came to 30; in test [7] it was 2. The EC50 in [5] is 500 nM; in test [6], less than 800 nM; in test [8] it was 17 µM. Besides, the IC50 in test [1] is 20 nM; in test [2], more than 5 µM; in test [3], 8 nM. The inhibition of growth at 0.8 µM in [10] came to 80%.

Turning to `CC(C(=O)Nc1ccc(Cl)c(Cl)c1)n1c(-c2cscn2)nc2ccccc21` (stereo unspecified), the IC50 was 300 nM in test [1], more than 5 µM in test [2] and 240 nM in test [3].

With `O=C(Cn1c(-c2ccccn2)nc2ccccc21)Nc1ccc2ccccc2c1`, the EC50 in test [5] was found to be 300 nM; in test [8], 2.7 µM. In addition, the IC50 was 14 nM in [1] and more than 5 µM in [2].

Take `O=C(Cn1c(-c2cscn2)nc2ccccc21)Nc1ccc(Cl)c(Cl)c1`: the values for the concentration for half-maximal inhibition (IC50) in [1], in test [2] and in [3] were 90 nM, more than 5 µM and 30 nM, respectively.

Turning to `CSc1ccc(NC(=O)Cn2c(-c3cscn3)nc3ccccc32)cc1`, the IC50 was 69 nM in [1], more than 5 µM in test [2] and 120 nM in test [3].

As for `NC[C@@H]1O[C@H](O[C@H]2[C@@H](O)[C@H](O[C@@H]3[C@@H](O)[C@H](N)C[C@H](N)[C@H]3O[C@H]3O[C@H](CO)[C@@H](O)[C@H](O)[C@H]3N)O[C@@H]2CO)[C@H](N)[C@@H](O)[C@@H]1O` [PAROMOMYCIN], the EC50 in test [6] turned out to be 65000 nM.

For the compound `O=C(Cn1c(-c2ccc[nH]2)nc2ccccc21)Nc1ccc(Cl)cc1`, the IC50 is 120 nM in [1], more than 5 µM in test [2] and 80 nM in test [3].

With `O=C(Cn1c(-c2cscn2)nc2ccccc21)NCc1ccc(Cl)cc1`, the IC50 in test [2] is more than 5 µM.
